Calls of active or inactive are those of the source. The rule behind the calls is not given here.
What was measured:
[1] = biological target: T1, Signal transducer and activator of transcription 3 (Homo sapiens, UniProt P40763); test: Inhibition of SH2 domain of Stat3 constitutive phosphorylation at Tyr705 in human MDA-MB-468 cells at 5 uM after 2 hrs by Western blotting; format: cell-based
Summary of the method: (§1)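 MDA-MB-468 cells (4×10^5/well, DMEM 10% FCS, overnight) given prodrug from freshly made 10 mM DMSO stock for 2 h. Lysates in Hepes pH 7.4 Triton buffer with phosphatase/protease inhibitors; 12 μg protein on 8% SDS-PAGE, PVDF, probed for pStat3 Y705 by ECL, then stripped and reprobed for total Stat3.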

[2] = biological target: T1, Signal transducer and activator of transcription 3; test: Inhibition of SH2 domain of Stat3 constitutive phosphorylation at Tyr705 in human MDA-MB-468 cells at 5 uM after 30 mins by Western blotting; format: cell-based
Summary of the method: (§2)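 MDA-MB-468 cells given a single 5 μM prodrug dose and harvested at set times; pTyr705 and total Stat3 by Western blot of 12 μg lysate protein on 8% SDS-PAGE.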

[3] = biological target: T1, Signal transducer and activator of transcription 3; test: Inhibition of SH2 domain of Stat3 constitutive phosphorylation at Tyr705 in human MDA-MB-468 cells at 0.5 uM after 2 hrs by Western blotting; format: cell-based; summary of the method: as §1
[4] = biological target: T1, Signal transducer and activator of transcription 3; test: Inhibition of SH2 domain of Stat3 constitutive phosphorylation at Tyr705 in human MDA-MB-468 cells at 5 uM after 4 hrs by Western blotting; format: cell-based; summary of the method: as §2
[5] = biological target: T1, Signal transducer and activator of transcription 3; test: Inhibition of SH2 domain of Stat3 constitutive phosphorylation at Tyr705 in human MDA-MB-468 cells at 5 uM after 8 hrs by Western blotting; format: cell-based; summary of the method: as §2
[6] = biological target: T1, Signal transducer and activator of transcription 3; test: Inhibition of SH2 domain of Stat3 constitutive phosphorylation at Tyr705 in human MDA-MB-468 cells at 5 uM after 16 hrs by Western blotting; format: cell-based; summary of the method: as §2
[7] = biological target: T1, Signal transducer and activator of transcription 3; test: Inhibition of EGF-induced SH2 domain of Stat3 phosphorylation at Tyr705 in human MDA-MB-468 cells at 5 uM treated 1.5 hrs before EGF challenge measured after 30 mins by Western blotting; format: cell-based
Summary of the method: (§3)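 MDA-MB-468 cells pretreated 1.5 h with prodrug (5 μM), then EGF 100 ng/mL for 30 min; lysates split onto three PVDF blots probed for phospho/total Stat3, pSer473/total Akt, and phospho/total Stat5.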

[8] = biological target: T2, Signal transducer and activator of transcription 5A (Homo sapiens) (UniProt P42229); test: Inhibition of EGF-induced SH2 domain of Stat5 phosphorylation at Tyr694 in human MDA-MB-468 cells at 5 uM treated 1.5 hrs before EGF challenge measured after 30 mins by Western blotting; format: cell-based; summary of the method: as §3
T2 sequence (whole entry): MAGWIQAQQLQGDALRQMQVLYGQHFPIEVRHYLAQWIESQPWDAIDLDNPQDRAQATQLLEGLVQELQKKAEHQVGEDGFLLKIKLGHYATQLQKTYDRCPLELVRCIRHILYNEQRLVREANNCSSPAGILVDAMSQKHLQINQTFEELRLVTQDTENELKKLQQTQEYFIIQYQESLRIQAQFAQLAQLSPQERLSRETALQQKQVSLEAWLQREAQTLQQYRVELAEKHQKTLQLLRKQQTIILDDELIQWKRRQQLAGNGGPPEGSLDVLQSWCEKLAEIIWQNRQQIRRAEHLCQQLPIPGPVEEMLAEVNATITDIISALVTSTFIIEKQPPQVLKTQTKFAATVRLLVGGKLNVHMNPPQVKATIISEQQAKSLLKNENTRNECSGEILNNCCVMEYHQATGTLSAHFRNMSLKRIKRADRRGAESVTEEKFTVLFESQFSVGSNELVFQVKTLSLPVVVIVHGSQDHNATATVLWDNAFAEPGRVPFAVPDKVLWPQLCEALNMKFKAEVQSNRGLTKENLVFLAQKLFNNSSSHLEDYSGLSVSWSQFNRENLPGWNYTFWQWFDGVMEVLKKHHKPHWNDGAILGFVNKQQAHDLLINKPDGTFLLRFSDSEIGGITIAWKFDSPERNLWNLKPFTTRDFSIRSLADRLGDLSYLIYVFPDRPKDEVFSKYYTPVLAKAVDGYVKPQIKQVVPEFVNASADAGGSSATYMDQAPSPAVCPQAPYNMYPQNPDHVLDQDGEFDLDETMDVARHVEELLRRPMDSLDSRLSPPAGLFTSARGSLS

[9] = biological target: RAC-alpha serine/threonine-protein kinase (Homo sapiens) (UniProt P31749); test: Inhibition of EGF-induced Akt phosphorylation at Ser473 in human MDA-MB-468 cells at 5 uM treated 1.5 hrs before EGF challenge measured after 30 mins by Western blotting; format: cell-based; summary of the method: as §3
[10] = biological target: T3, Signal transducer and activator of transcription 1-alpha/beta (Homo sapiens) (UniProt P42224); test: Inhibition of IFN-gamma-induced Stat1 phosphorylation at Tyr701 in human MDA-MB-468 cells treated 1.5 hrs before IFN-gamma challenge measured after 30 mins by Western blotting; format: cell-based
T3 sequence (whole entry): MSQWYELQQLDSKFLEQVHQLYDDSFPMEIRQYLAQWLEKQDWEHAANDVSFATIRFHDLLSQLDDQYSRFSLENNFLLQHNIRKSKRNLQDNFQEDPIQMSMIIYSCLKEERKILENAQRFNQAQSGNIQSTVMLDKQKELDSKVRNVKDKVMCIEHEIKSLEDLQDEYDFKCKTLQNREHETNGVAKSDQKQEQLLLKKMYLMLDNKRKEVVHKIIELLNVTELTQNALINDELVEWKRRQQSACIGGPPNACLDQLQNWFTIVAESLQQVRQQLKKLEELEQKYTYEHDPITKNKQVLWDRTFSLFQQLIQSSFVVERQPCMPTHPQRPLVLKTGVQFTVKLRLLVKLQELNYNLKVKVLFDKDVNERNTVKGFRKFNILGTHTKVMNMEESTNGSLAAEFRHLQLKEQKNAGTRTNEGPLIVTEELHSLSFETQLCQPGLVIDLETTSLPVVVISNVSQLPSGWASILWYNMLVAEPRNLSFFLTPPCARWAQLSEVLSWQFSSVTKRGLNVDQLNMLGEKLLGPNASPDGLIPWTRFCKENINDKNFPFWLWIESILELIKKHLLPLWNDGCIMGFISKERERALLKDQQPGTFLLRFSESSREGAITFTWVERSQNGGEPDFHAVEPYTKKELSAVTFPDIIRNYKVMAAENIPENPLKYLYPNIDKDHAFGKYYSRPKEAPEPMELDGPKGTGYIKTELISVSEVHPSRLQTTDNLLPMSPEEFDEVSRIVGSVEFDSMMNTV
Summary of the method: (§4)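 MDA-MB-468 cells exposed to rising prodrug concentrations for 1.5 h, then interferon γ 25 ng/mL for 30 min; Western blot for pTyr701 and total Stat1.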

[11] = biological target: T3, Signal transducer and activator of transcription 1-alpha/beta (Homo sapiens); test: Inhibition of IFN-gamma-induced Stat1 phosphorylation at Tyr701 in human MDA-MB-468 cells at 5 uM treated 1.5 hrs before IFN-gamma challenge measured after 30 mins by Western blotting; format: cell-based; summary of the method: as §4
MDA-MB-468 [12] = test: Selectivity ratio of inhibition of IFNgamma-induced Stat1 phosphorylation at Tyr701 to inhibition of EGF-induced SH2 domain of Stat3 phosphorylation at Tyr705 in human MDA-MB-468 cells; format: cell-based
MDA-MB-468 [13] = test: Cytotoxicity against human MDA-MB-468 cells after 72 hrs by MTT assay; format: functional, cell-based; conditions: MDA-MB-468, 72 h
Summary of the method: (§5)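 MDA-MB-468 cells in DMEM/10% FBS, 1500 cells/well in triplicate; medium changed next day. Prodrug stock 10 mM in ethanol, diluted into wells (ethanol <1% final); single dose or daily re-addition at 24 and 48 h in same medium. MTT read-out at 72 h; assays run three times.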

[14] = biological target: Focal adhesion kinase 1 (Homo sapiens) (UniProt Q05397); test: Inhibition of constitutive FAK phosphorylation at Tyr861 in human MDA-MB-468 cells at 5 uM measured after 2 hrs by Western blotting
[15] = biological target: T1, Signal transducer and activator of transcription 3; test: Inhibition of SH2 domain of Stat3 constitutive phosphorylation at Tyr705 in human MDA-MB-468 cells at 25 uM after 2 hrs by Western blotting; format: cell-based; summary of the method: as §1
MDA-MB-468 [16] = test: Cytotoxicity against human MDA-MB-468 cells up to 50 uM after 72 hrs by SRB assay; format: functional, cell-based
MCF7 = test: Cytotoxicity against human MCF7 cells up to 50 uM after 72 hrs by SRB assay; format: functional, cell-based
Summary of the method: (§6)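 Cancer cell lines (MCF-7, SKOV3-ip, HCC-827) dosed daily with prodrug for three days; viability by SRB assay.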

SKOV3ip = test: Cytotoxicity against human SKOV3ip cells up to 50 uM after 72 hrs by SRB assay; format: functional, cell-based; summary of the method: as §6
HCC827 = test: Cytotoxicity against human HCC827 cells up to 50 uM after 72 hrs by SRB assay; format: functional, cell-based; summary of the method: as §6
MDA-MB-468 [17] = test: Cytotoxicity against human MDA-MB-468 cells assessed as cell growth inhibition at 10 to 15 uM after 72 hrs by MTT assay; format: functional, cell-based; summary of the method: as §5

T1 sequence (P40763 whole entry, the tested form may be a part): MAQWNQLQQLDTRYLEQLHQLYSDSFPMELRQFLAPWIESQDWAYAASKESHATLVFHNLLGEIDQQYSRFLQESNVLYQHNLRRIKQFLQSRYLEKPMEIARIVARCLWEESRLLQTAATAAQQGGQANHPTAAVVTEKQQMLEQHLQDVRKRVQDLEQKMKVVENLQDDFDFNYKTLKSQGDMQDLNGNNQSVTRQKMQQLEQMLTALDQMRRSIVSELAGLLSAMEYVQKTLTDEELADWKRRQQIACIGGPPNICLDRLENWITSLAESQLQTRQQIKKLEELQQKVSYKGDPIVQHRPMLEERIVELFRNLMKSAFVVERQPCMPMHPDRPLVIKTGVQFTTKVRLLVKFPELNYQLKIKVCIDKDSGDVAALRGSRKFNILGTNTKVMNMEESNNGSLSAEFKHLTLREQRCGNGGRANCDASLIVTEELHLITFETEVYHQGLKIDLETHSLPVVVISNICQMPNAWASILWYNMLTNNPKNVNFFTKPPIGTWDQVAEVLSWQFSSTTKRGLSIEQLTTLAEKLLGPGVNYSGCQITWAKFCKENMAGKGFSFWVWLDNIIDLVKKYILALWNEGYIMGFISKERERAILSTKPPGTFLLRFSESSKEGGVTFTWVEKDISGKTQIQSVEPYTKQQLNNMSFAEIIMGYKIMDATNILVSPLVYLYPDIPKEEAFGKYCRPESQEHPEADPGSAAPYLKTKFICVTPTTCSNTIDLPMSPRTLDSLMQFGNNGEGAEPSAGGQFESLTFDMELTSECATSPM
Focal adhesion kinase 1 (Homo sapiens), sequence (Q05397 2-1052 limits assumed): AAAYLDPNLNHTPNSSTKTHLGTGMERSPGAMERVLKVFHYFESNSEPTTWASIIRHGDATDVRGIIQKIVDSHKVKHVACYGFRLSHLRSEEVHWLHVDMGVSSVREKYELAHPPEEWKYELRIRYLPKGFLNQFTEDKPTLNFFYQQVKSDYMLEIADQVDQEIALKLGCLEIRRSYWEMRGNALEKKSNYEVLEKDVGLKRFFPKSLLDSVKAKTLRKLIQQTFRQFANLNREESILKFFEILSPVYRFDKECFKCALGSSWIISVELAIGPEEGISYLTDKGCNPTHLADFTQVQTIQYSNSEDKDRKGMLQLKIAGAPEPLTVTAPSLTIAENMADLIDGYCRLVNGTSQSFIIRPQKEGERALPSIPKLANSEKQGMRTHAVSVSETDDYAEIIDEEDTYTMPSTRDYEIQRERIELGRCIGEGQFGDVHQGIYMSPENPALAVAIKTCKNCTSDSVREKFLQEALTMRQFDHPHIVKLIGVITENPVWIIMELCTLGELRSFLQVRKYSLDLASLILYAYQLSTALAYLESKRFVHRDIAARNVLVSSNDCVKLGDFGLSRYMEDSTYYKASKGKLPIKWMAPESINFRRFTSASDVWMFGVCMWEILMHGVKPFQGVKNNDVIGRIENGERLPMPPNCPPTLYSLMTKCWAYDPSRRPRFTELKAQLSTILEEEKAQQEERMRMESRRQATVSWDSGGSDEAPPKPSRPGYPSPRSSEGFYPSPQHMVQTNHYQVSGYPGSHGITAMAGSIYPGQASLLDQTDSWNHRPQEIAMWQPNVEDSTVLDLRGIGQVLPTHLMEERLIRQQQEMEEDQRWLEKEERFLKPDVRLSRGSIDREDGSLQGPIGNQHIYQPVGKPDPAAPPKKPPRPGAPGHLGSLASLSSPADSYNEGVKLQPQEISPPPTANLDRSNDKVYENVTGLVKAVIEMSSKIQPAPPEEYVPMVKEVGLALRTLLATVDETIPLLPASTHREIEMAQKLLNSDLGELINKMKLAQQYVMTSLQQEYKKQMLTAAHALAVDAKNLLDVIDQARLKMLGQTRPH
RAC-alpha serine/threonine-protein kinase (Homo sapiens), sequence (P31749 whole entry): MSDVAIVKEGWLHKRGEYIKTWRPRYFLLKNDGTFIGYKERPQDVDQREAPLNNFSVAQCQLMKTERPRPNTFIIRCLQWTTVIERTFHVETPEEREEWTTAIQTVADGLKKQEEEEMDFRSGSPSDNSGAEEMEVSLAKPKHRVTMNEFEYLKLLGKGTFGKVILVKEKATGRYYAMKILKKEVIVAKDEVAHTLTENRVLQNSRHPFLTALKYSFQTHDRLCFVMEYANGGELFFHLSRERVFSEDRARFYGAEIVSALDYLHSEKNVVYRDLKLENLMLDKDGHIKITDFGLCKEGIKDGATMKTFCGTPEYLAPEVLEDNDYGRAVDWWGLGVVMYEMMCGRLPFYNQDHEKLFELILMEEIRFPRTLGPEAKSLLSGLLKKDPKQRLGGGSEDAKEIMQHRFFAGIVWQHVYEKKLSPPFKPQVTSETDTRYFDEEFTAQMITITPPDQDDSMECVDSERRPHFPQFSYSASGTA

## CCCC[C@H](NC(=O)/C=C(\C)c1ccc(C(F)(F)P(=O)(OCOC(=O)C(C)(C)C)OCOC(=O)C(C)(C)C)cc1)C(=O)N1CC2CC2C1C(=O)NCCNC(N)=O (mixture of isomers)
[1]
  inhibition: Active

## CCCC[C@H](NC(=O)/C=C(\C)c1ccc(C(F)(F)P(=O)(OCOC(=O)C(C)(C)C)OCOC(=O)C(C)(C)C)cc1)C(=O)N1C[C@H]2C[C@H]2[C@H]1C(=O)N[C@H](C)CCC(N)=O
[2]
  inhibition: Active
[3]
  inhibition: Active
[4]
  inhibition: Active
[5]
  inhibition: Active
[6]
  inhibition: inactive
[7]
  inhibition: Active
[8]
  inhibition: inactive
[9]
  inhibition: inactive
[10]
  inhibition: Dose-dependent effect
[11]
  inhibition: Active
MDA-MB-468 [12]
  Ratio: 10
MDA-MB-468 [13]
  IC50: 30 µM
[14]
  inhibition: inactive

## CCCC[C@H](NC(=O)/C=C(\C)c1ccc(C(F)(F)P(=O)(OCOC(=O)C(C)(C)C)OCOC(=O)C(C)(C)C)cc1)C(=O)N1C[C@@H]2C[C@@H]2[C@@H]1C(=O)N[C@H](C)CCC(N)=O
[15]
  inhibition: Active
MDA-MB-468 [13]
  IC50: 30 µM

## CCOP(=O)(OCC)C(F)(F)c1ccc(/C(C)=C/C(=O)N[C@H]2CCc3cccc4c3N(C2=O)[C@H](C(=O)N[C@H](C)CCC(N)=O)C4)cc1
[15]
  inhibition: inactive
MDA-MB-468 [16]
  growth inhibition (GI): inactive
MCF7
  growth inhibition (GI): inactive
SKOV3ip
  growth inhibition (GI): inactive
HCC827
  growth inhibition (GI): inactive

## CCCC[C@H](NC(=O)/C=C(\C)c1ccc(C(F)(F)P(=O)(OCOC(=O)C(C)(C)C)OCOC(=O)C(C)(C)C)cc1)C(=O)N1C[C@@H]2C[C@@H]2[C@@H]1C(=O)N[C@@H](CCC(N)=O)C(C)OCc1ccccc1 (stereo partly drawn)
[15]
  inhibition: inactive
MDA-MB-468 [17]
  growth inhibition (GI): Active

Reference: ChEMBL document CHEMBL1773023, “Potent and selective phosphopeptide mimetic prodrugs targeted to the Src homology 2 (SH2) domain of signal transducer and activator of transcription 3” (J Med Chem, 2011)
